According to the RNAGym collection of RNA variant scans (doi:10.1126/science.aae0568):
Fewer inactive variants are shown than the library holds.

B1: tRNA (parent)
chain: GUUCCGUUGGCGUAAUGGUAACGCGUCUCCCUCCUAAGGAGAAGACUGCGGGUUCGAGUCCCGUACGGAACG

Variants of: B1
Test: yeast fitness relative to wild type (ratio to wild type); higher = fitter; tRNA-Arg(CCU), competitive growth, 37 C, YPD
Procedure, shortened: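 Start and end populations of a pooled competition were compared by 100-nucleotide paired-end sequencing of gene amplicons. The Saccharomyces cerevisiae strains carried tRNA-Arg(CCU) gene variants at the native genomic locus, synthesised with a 3% per-site mutation rate at 69 sites, and competed in YPD at 37°C for 24 hours in six parallel replicates. Darwinian fitness relative to wild type was based on the change in genotype frequencies. Genotypes required ≥ 100 starting reads, and estimates < 0.5 were set to 0.5.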

Row | Variant | yeast fitness
1 | G17A C33G | ≤ 0.5
2 | G17A C46A C61G A69G | ≤ 0.5
3 | U16G U28G C34U G63C | 0.608
4 | G17A A21C C31U | ≤ 0.5
5 | G17A A20C C49G | ≤ 0.5
6 | U16G G44A | 0.994
7 | G17A G63A A69C | 0.537
8 | G17A C31U U35C C62G | ≤ 0.5
9 | U16G C34U A57G A69C | ≤ 0.5
10 | G17A C49A | 0.677
11 | G17A A20U C24U U53A | ≤ 0.5
12 | G17A A21C C27U C33A A37C | 0.566
13 | G17A U28A G51A C60G A65G C66G | ≤ 0.5
14 | U16G C34U | 0.63
15 | G17A A20U C24U | 0.547
16 | U16G G17A C33A | 0.539
17 | G17A C30A A36C | ≤ 0.5
18 | G17A C30G A40C A42G | ≤ 0.5
19 | G17A C34G G67U | ≤ 0.5
20 | U16G G48C | 0.835
21 | G17A U19A G23A C31U C34A A43U | ≤ 0.5

Row | Variant | yeast fitness
22 | G17A C30U C49U C66U A69C | ≤ 0.5
23 | G17A A36G G44A U47C A70U | ≤ 0.5
24 | G17A C22G C31G C33G | ≤ 0.5
25 | G17A C55G A70C | ≤ 0.5
26 | G17A C30U A36C A43C | ≤ 0.5
27 | G17A C29U C33U A57C G68U | ≤ 0.5
28 | G17A C22U A43U | 0.639
29 | G17A G56A C66G | ≤ 0.5
30 | U16G C49U G52A G63A | 0.632
31 | G17A G23C U64A A65C G67A | ≤ 0.5
32 | U16G G23C G48A C61A | 0.577
33 | G17A C34U A57U U64C | ≤ 0.5
34 | U16G A65C | 0.932
35 | U16G A65G | 0.904
36 | U16G C22G A70G | 0.767
37 | G17A G38A C49A U54A | ≤ 0.5
38 | U16G A42G A69C A70G | ≤ 0.5
39 | G17A A37G A43C | ≤ 0.5
40 | G17A C30G G48A U53C | ≤ 0.5
41 | G17A U19A C30G | 0.66
42 | U16G C31A | 0.985

Row | Variant | yeast fitness
43 | U16G C22G C46G | 0.657
44 | G17A C61A G63A | 0.66
45 | G17A A21C U53A | ≤ 0.5
46 | U16G G44C C62U | 0.566
47 | U16G G44C C62A | 0.875
48 | U16G A57G C62G | ≤ 0.5
49 | G17A C60A | ≤ 0.5
50 | G17A C22A A45C C46U C61A | ≤ 0.5
51 | U16G C61G A65U | ≤ 0.5
52 | U16G U19C U28C | 0.986
53 | G17A A65G | 0.884
54 | G17A A65C | 0.733
55 | G17A C24A U35A | ≤ 0.5
56 | U16G U54C A69C | 0.718
57 | G17A C31U C49G | ≤ 0.5
58 | G17A C30A C60G C62A | ≤ 0.5
59 | U16G U26G C29A A57C | ≤ 0.5
60 | G17A A20G | 0.793
61 | U16G C22G | 1
62 | G17A C34A A70C | 0.631
63 | G17A U19C C24U | 0.75

Row | Variant | yeast fitness
64 | U16G G23A A40C | ≤ 0.5
65 | G17A C22U U32A C34U A37G A40U A69U | ≤ 0.5
66 | U16G G44A G56A | 0.663
67 | G17A C22A C60U C61U | ≤ 0.5
68 | G17A G41C C46A | 0.68
69 | U16G C31G G63C A65U | ≤ 0.5
70 | G17A A69U | 0.809
71 | U16G U59C C60G | ≤ 0.5
72 | G17A C24A C46A | 0.727
73 | G17A G51C | 0.543
74 | U16G G41C | 0.604
75 | U16G U35C G56C | ≤ 0.5
76 | G17A G18C A21U C55U U59A C62A | ≤ 0.5
77 | U16G A45G C66U | 0.771
78 | G17A G56C G58C | 0.585
79 | G17A A42G A70C | ≤ 0.5
80 | U16G C31G C66U | 0.586
81 | U16G A37C C66A | ≤ 0.5
82 | G17A C27G A36C U54A | 0.555
83 | G17A C33A A36U G41A G48A | ≤ 0.5
84 | U16G U28A G52C U54A C66U | ≤ 0.5
